The target of assay [1] is Human immunodeficiency virus type 1 reverse transcriptase (Human immunodeficiency virus 1) (UniProt Q72547). The assay can be described thus: Inhibition of Ribonuclease H activity of HIV-1 reverse transcriptase (at 200 uM). The procedure, abridged:
(§1)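 Recombinant HIV-1 RT (BH-10 proviral clone, E. coli-expressed, purified to homogeneity, ~66 kDa) preincubated 5 min at 30 °C with test compound (50 μM for DNA polymerase, 200 μM for RNase H); reaction started with substrate, 30 min at 37 °C; residual activity expressed relative to initial linear rate without drug.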

The target is the same in assay [2]. Nature of the assay: Inhibition of DNA polymerase activity of HIV-1 reverse transcriptase (at 50 uM). A digest of the protocol: as §1
The test system of assay [3] is MT4. Nature of the assay: 50% effective antiviral concentration was determined on HIV-1 (HTLV-IIIB) in MT-4 cells. It counts as functional, cell-based. The note with it: Homo sapiens.
The subject of assay [4] is MT4. Nature of the assay: 50% cytotoxic concentration was determined on HIV-1 (HTLV-IIIB) in MT-4 cells. As to conditions: Homo sapiens. It is filed as functional.
Assay [5] concerns the target Human immunodeficiency virus type 1 reverse transcriptase (Human immunodeficiency virus 1, UniProt Q72547). The assay can be described thus: The 50% inhibitory concentration was measured as inhibition of Ribonuclease H activity of reverse transcriptase.

Experimental findings from ChEMBL document CHEMBL1127605, “Synthesis of naphthalenesulfonic acid small molecules as selective inhibitors of the DNA polymerase and ribonuclease H activities of HIV-1 reverse transcriptase” (J Med Chem, 1994) are described below.

Consider `O=C(CCCCCCCCC(=O)Nc1ccc(S(=O)(=O)O)c2ccccc12)Nc1ccc(S(=O)(=O)O)c2ccccc12`, for which the figures for the Initial activity in assay [1] and in assay [2] were 70% and 94%, respectively.
`CCCCCCCCCCCCCCCC(=O)Nc1c(O)cc(S(=O)(=O)O)c2ccccc12`: the Initial activity in assay [1] is 3%; in assay [2], 0.02%. In assay [3], the EC50 was over 21 µM. Also, in assay [4], the CC50 was 21 µM. The IC50 in assay [5] amounted to 47.6 µM.
Turning to `O=C(Nc1ccc(S(=O)(=O)O)c2cccc(S(=O)(=O)O)c12)c1ccc(C(=O)Nc2ccc(S(=O)(=O)O)c3cccc(S(=O)(=O)O)c23)cc1`, the Initial activity worked out at 92% in assay [1] and 90% in assay [2].
The matching figures for `O=C(CCCCCCCCC(=O)Nc1cc(S(=O)(=O)O)cc2cc(S(=O)(=O)O)cc(O)c12)Nc1cc(S(=O)(=O)O)cc2cc(S(=O)(=O)O)cc(O)c12`: 30% and 0%.
On to `O=C(CCCCCCC(=O)Nc1ccc(S(=O)(=O)O)c2ccccc12)Nc1ccc(S(=O)(=O)O)c2ccccc12`, for which the Initial activity turned out to be 59% in assay [1] and 90% in assay [2].
With `O=C(CCCCCCCCC(=O)Nc1ccc(S(=O)(=O)O)c2cccc(S(=O)(=O)O)c12)Nc1ccc(S(=O)(=O)O)c2cccc(S(=O)(=O)O)c12`, the Initial activity in assay [1] was found to be 57%; in assay [2] it was 54%.
Turning to `Cc1cc(C)c(S(=O)(=O)Oc2ccc3cccc(S(=O)(=O)O)c3c2)c(C)c1S(=O)(=O)Oc1ccc2cccc(S(=O)(=O)O)c2c1`, the Initial activity in assay [1] is 23%; in assay [2], 13%. Moreover, a half-maximal effect in assay [3] (EC50) was put at 42 µM. In addition, it took 228 µM to reach half-maximal cytotoxicity in assay [4] (CC50).
The matching figures for `CCCCCCCCCCCCCCCC(=O)Nc1c(OC(=O)CCCCCCCCCCCCCCC)cc(S(=O)(=O)O)c2ccccc12`: 5.3%, 0.03%, over 41 µM and 41 µM.
Turning to `O=C(CCCCCCC(=O)Nc1ccc(S(=O)(=O)O)c2cccc(S(=O)(=O)O)c12)Nc1ccc(S(=O)(=O)O)c2cccc(S(=O)(=O)O)c12`, the results for the Initial activity in assay [1] and in assay [2] were 84% and 100%, respectively.
On to `CCCCCCCCCCCCCCCC(=O)Oc1cc(S(=O)(=O)O)c2ccccc2c1N`, for which the Initial activity in assay [1] worked out at 7.5%; in assay [2], 6.5%. This compound had an EC50 in assay [3] of over 38 µM. In assay [4], this compound came in with a CC50 of 38 µM.
On to `CCCCCCCCCCCCCCCC(=O)Nc1ccc(S(=O)(=O)O)c2cccc(S(=O)(=O)O)c12`, for which the results for the Initial activity in assay [1] and in assay [2] were 2.8% and 0.16%, respectively. In assay [3], it took 100 µM to reach a half-maximal effect (EC50). Also, in assay [4], half-maximal cytotoxicity (CC50) was put at 225 µM. The same compound displayed an IC50 in assay [5] of 27.5 µM.
As to `CCCCCCCCCCCCCCCC(=O)Nc1ccc(S(=O)(=O)O)c2ccccc12`, the Initial activity in assay [1] was determined as 98%; in assay [2], 100%. The compound also showed an EC50 in assay [3] of over 47 µM. In assay [4], this compound yielded a CC50 of 47 µM.
As for `O=S(=O)(O)c1ccc2c(OS(=O)(=O)c3cccc4c(S(=O)(=O)Oc5cc(S(=O)(=O)O)cc6cc(S(=O)(=O)O)ccc56)cccc34)cc(S(=O)(=O)O)cc2c1`, the Initial activity in assay [1] turned out to be 43%; in assay [2] it was 0%. In assay [3], the EC50 came out at 39 µM. In assay [4], this compound had a 50% cytotoxic concentration (CC50) of 322 µM. For the same compound, in assay [5], 215 µM corresponded to half-maximal inhibition (IC50).
As to `O=S(=O)(O)c1cc(S(=O)(=O)O)c2cc(NS(=O)(=O)c3cccc4c(S(=O)(=O)Nc5ccc6cc(S(=O)(=O)O)cc(S(=O)(=O)O)c6c5)cccc34)ccc2c1`, the Initial activity stood at 51% in assay [1] and 16% in assay [2].
As to `O=C(CCCCCCCCCCC(=O)Nc1ccc(S(=O)(=O)O)c2ccccc12)Nc1ccc(S(=O)(=O)O)c2ccccc12`, the Initial activity in assay [1] is 32%; in assay [2] it was 100%. This compound registered an EC50 in assay [3] of 260 µM. This compound also gave a CC50 in assay [4] of over 500 µM.
With `O=S(=O)(O)c1cccc2ccc(OS(=O)(=O)c3cccc4c(S(=O)(=O)Oc5ccc6cccc(S(=O)(=O)O)c6c5)cccc34)cc12`, the results for the Initial activity in assay [1] and in assay [2] were 17% and 25%, respectively.
The like results for `Cc1cc(C)c(S(=O)(=O)Nc2cc(C(=O)O)c(O)c(S(=O)(=O)O)c2)c(C)c1S(=O)(=O)Nc1cc(C(=O)O)c(O)c(S(=O)(=O)O)c1` were, in that order, 32% and 2%.
The like results for `CCCCCCCCCCCCCCCC(=O)Oc1cc(S(=O)(=O)O)cc2cc(S(=O)(=O)O)cc(OC(=O)CCCCCCCCCCCCCCC)c12` were, in that order, 27% and 0%.
The like results for `O=S(=O)(O)c1cc(S(=O)(=O)O)c2cc(NS(=O)(=O)c3ccc(-c4ccc(S(=O)(=O)Nc5ccc6cc(S(=O)(=O)O)cc(S(=O)(=O)O)c6c5)cc4)cc3)ccc2c1` were, in that order, 28% and 0.9%.
On to `O=C(Oc1cc(S(=O)(=O)O)cc2cc(S(=O)(=O)O)ccc12)c1ccc(-c2ccc(C(=O)Oc3cc(S(=O)(=O)O)cc4cc(S(=O)(=O)O)ccc34)cc2)cc1`, for which the Initial activity in assay [1] turned out to be 0%; in assay [2], 0.2%. In assay [3], the midpoint of the response, the EC50, lay at 81.5 µM. This compound also registered a CC50 in assay [4] of over 500 µM. Moreover, in assay [5], the IC50 came out at 14.4 µM.
Turning to `O=S(=O)(O)c1cccc2ccc(OS(=O)(=O)c3ccc(-c4ccc(S(=O)(=O)Oc5ccc6cccc(S(=O)(=O)O)c6c5)cc4)cc3)cc12`, the Initial activity in assay [1] was found to be 48%; in assay [2] it was 0%.
Consider `CCCCCCCCCCCCCCCc1nc2c(cc(S(=O)(=O)O)c3ccccc32)o1`, for which the Initial activity stood at 68% in assay [1] and 0.2% in assay [2]. In assay [3], this compound registered an EC50 of over 42 µM. The compound further yielded a CC50 in assay [4] of 42 µM.
Turning to `O=C(O)c1cc(NS(=O)(=O)c2cccc3c(S(=O)(=O)Nc4cc(C(=O)O)c(O)c(S(=O)(=O)O)c4)cccc23)cc(S(=O)(=O)O)c1O`, the Initial activity was 75% in assay [1] and 46% in assay [2].
The matching figures for `Nc1ccc(S(=O)(=O)O)c2ccccc12`: 88% and 100%.
The matching figures for `Nc1ccc(S(=O)(=O)O)c2cccc(S(=O)(=O)O)c12`: 100% and 100%.
The matching figures for `O=C(CCCCCCCCCCC(=O)Nc1ccc(S(=O)(=O)O)c2cccc(S(=O)(=O)O)c12)Nc1ccc(S(=O)(=O)O)c2cccc(S(=O)(=O)O)c12`: 16% and 13%.
`CC(C)CCCC(C)C1CCC2C3CC=C4CC(OC(=O)Nc5cc(S(=O)(=O)O)cc6cc(S(=O)(=O)O)cc(O)c56)CC[C@]4(C)C3CC[C@]12C` (stereo not given in full): the Initial activity in assay [1] and in assay [2] was 0% throughout. In assay [3], the EC50 is over 500 µM. Further, the CC50 in assay [4] is over 500 µM.

The EC50 is the concentration that produces a half-maximal response. A higher EC50 goes with lower potency in that assay. As a reminder, the CC50 is the concentration giving 50% cytotoxicity. Read a low CC50 as greater toxicity to the cells. In general, IC50 refers to the concentration that gives 50% inhibition.
